# Measured values of several laboratories.
# SETD7: Histone-lysine N-methyltransferase SETD7 (SETD7, Homo sapiens, UniProt Q8WTS6)
# SLC10A2: Ileal sodium/bile acid cotransporter (SLC10A2, Homo sapiens, UniProt Q12908)
SMILES,target,read-out,mode,technique,tested at,time,inhibition
CC(=O)N[C@H]1CSSC[C@@H](C(=O)N[C@H](Cc2c[nH]c3ccccc23)C(N)=O)NC(=O)[C@@H](Cc2ccccc2)NC(=O)[C@H](CCCNC(=N)N)NC1=O,"Melanocortin receptor 5 (MC5R, Homo sapiens, UniProt P33032)",ligand displacement,,radioligand,10 µM,40 min,0%
CCN(c1cc(C#CCN2CCOCC2)cc(C(=O)NCc2c(C)cc(C)[nH]c2=O)c1C)[C@H]1CC[C@H](N(C)CCOC)CC1,"Histone-lysine N-methyltransferase SETD2 (SETD2, Homo sapiens, UniProt Q9BYW2)",enzyme activity,inhibitor,,1 µM,,20%
CSCCC(NC=O)C(=O)NC(C)C(=O)O (stereo not drawn),SETD7,cell-free assay,,,10 µM,,7%
C=C[C@H]1C[N@@]2CC[C@H]1C[C@H]2[C@H](O)c1ccnc2ccc(OC)cc12,SLC10A2,transporter uptake,inhibitor,radiometric,1 mM,,59.9%
CN1CC(Oc2cnc(C#N)cc2-c2ccn3nc(NC(=O)C4CC4)cc3c2)C1,"Serine/threonine-protein kinase 35 (STK35, Homo sapiens, UniProt Q8TDR2)",enzyme activity,inhibitor,,1 µM,,1%
O=C(O)c1cc(=O)c2c(OCC(O)COc3cccc4oc(C(=O)O)cc(=O)c34)cccc2o1,SLC10A2,transporter uptake,inhibitor,radiometric,1 mM,,< 10%
O=c1c(O)cccc2c([C@H]3Oc4cc(O)cc(O)c4C[C@H]3O)cc(O)c(O)c12,SETD7,cell-free assay,,,10 µM,,16%
CNC(=C[N+](=O)[O-])NCCSCc1ccc(CN(C)C)o1,SLC10A2,transporter uptake,inhibitor,radiometric,1 mM,,30.2%
O=c1c(O)cccc2cc(O)c(O)c(O)c12,SETD7,cell-free assay,,,10 µM,,27%
